Data published in ChEMBL document CHEMBL1147748, “Overlapping, nonidentical binding sites of different classes of nonpeptide antagonists for the human gonadotropin-releasing hormone receptor” (J Med Chem, 2006).

Assays:
[1] = molecular target: Gonadotropin-releasing hormone receptor (Homo sapiens, UniProt P30968, S118A); test: Displacement of [125I]-His5, D-Tyr6]GnRH from mutant GnRHR, GnRHR S118A
[2] = molecular target: Gonadotropin-releasing hormone receptor (Homo sapiens, UniProt P30968, E295A); test: Displacement of [125I]-His5, D-Tyr6]GnRH from mutant GnRHR, GnRHR E295A
Method in brief: (§1)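 Human GnRH-R (wild type or site-directed point mutant) was transiently expressed in COS-7 cells by electroporation, with cells cultured 36-48 h before membranes were prepared. Membranes (5-20 µg per point) were incubated 2 h at room temperature with 0.3 nM tracer and varying competitor in HEPES pH 7.5, 150 mM NaCl, 0.1% BSA, then filtered and counted.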

[3] = molecular target: Gonadotropin-releasing hormone receptor (Homo sapiens, UniProt P30968, S124A); test: Displacement of [125I]-His5, D-Tyr6]GnRH from mutant GnRHR, GnRHR S124A
[4] = molecular target: Gonadotropin-releasing hormone receptor (Homo sapiens, UniProt P30968, S186D); test: Displacement of [125I]-His5, D-Tyr6]GnRH from mutant GnRHR, GnRHR S186D
[5] = molecular target: Gonadotropin-releasing hormone receptor (Homo sapiens, UniProt P30968, H306E); test: Displacement of [125I]-His5, D-Tyr6]GnRH from mutant GnRHR, GnRHR H306E; method in brief: as §1
[6] = molecular target: Gonadotropin-releasing hormone receptor (Homo sapiens, UniProt P30968, K121A); test: Displacement of [125I]-His5, D-Tyr6]GnRH from mutant GnRHR, GnRHR K121A; method in brief: as §1
[7] = molecular target: Gonadotropin-releasing hormone receptor (Homo sapiens, UniProt P30968, W291F); test: Displacement of [125I]-His5, D-Tyr6]GnRH from mutant GnRHR, GnRHR W291F
[8] = molecular target: Gonadotropin-releasing hormone receptor (Homo sapiens, UniProt P30968, N315A); test: Displacement of [125I]-His5, D-Tyr6]GnRH from mutant GnRHR, GnRHR N315A; method in brief: as §1
[9] = molecular target: Gonadotropin-releasing hormone receptor (Homo sapiens, UniProt P30968, M24A); test: Displacement of [125I]-His5, D-Tyr6]GnRH from mutant GnRHR, GnRHR M24A; method in brief: as §1
[10] = molecular target: Gonadotropin-releasing hormone receptor (Homo sapiens, UniProt P30968, H306A); test: Displacement of [125I]-His5, D-Tyr6]GnRH from mutant GnRHR, GnRHR H306A; method in brief: as §1
[11] = molecular target: Gonadotropin-releasing hormone receptor (Homo sapiens, UniProt P30968, E111Q); test: Displacement of [125I]-His5, D-Tyr6]GnRH from mutant GnRHR, GnRHR E111Q; method in brief: as §1
[12] = molecular target: Gonadotropin-releasing hormone receptor (Homo sapiens, UniProt P30968, S203E); test: Displacement of [125I]-His5, D-Tyr6]GnRH from mutant GnRHR, GnRHR S203E
[13] = molecular target: Gonadotropin-releasing hormone receptor (Homo sapiens, UniProt P30968); test: Displacement of [125I]-His5, D-Tyr6]GnRH from human wild type GnRHR; method in brief: as §1
[14] = molecular target: Gonadotropin-releasing hormone receptor (Homo sapiens, UniProt P30968, F313L); test: Displacement of [125I]-His5, D-Tyr6]GnRH from mutant GnRHR, GnRHR F313L; method in brief: as §1
[15] = molecular target: Gonadotropin-releasing hormone receptor (Homo sapiens, UniProt P30968, D302Q); test: Displacement of [125I]-His5, D-Tyr6]GnRH from mutant GnRHR, GnRHR D302Q; method in brief: as §1
[16] = molecular target: Gonadotropin-releasing hormone receptor (Homo sapiens, UniProt P30968, L300V); test: Displacement of [125I]-His5, D-Tyr6]GnRH from mutant GnRHR, GnRHR L300V; method in brief: as §1
[17] = molecular target: Gonadotropin-releasing hormone receptor (Homo sapiens, UniProt P30968, S118N); test: Displacement of [125I]-His5, D-Tyr6]GnRH from mutant GnRHR, GnRHR S118N
[18] = molecular target: Gonadotropin-releasing hormone receptor (Homo sapiens, UniProt P30968, Q189P); test: Displacement of [125I]-His5, D-Tyr6]GnRH from mutant GnRHR, GnRHR Q189P
[19] = molecular target: Gonadotropin-releasing hormone receptor (Homo sapiens, UniProt P30968, E111A); test: Displacement of [125I]-His5, D-Tyr6]GnRH from mutant GnRHR, GnRHR E111A; method in brief: as §1
[20] = molecular target: Gonadotropin-releasing hormone receptor (Homo sapiens, UniProt P30968, S168A); test: Displacement of [125I]-His5, D-Tyr6]GnRH from mutant GnRHR, GnRHR S168A
[21] = molecular target: Gonadotropin-releasing hormone receptor (Homo sapiens, UniProt P30968, L112F); test: Displacement of [125I]-His5, D-Tyr6]GnRH from mutant GnRHR, GnRHR L112F; method in brief: as §1
[22] = molecular target: Gonadotropin-releasing hormone receptor (Homo sapiens, UniProt P30968, L300K); test: Displacement of [125I]-His5, D-Tyr6]GnRH from mutant GnRHR, GnRHR L300K; method in brief: as §1
[23] = molecular target: Gonadotropin-releasing hormone receptor (Homo sapiens, UniProt P30968, Y290L); test: Displacement of [125I]-His5, D-Tyr6]GnRH from mutant GnRHR, GnRHR Y290L
[24] = molecular target: Gonadotropin-releasing hormone receptor (Homo sapiens, UniProt P30968, L300A); test: Displacement of [125I]-His5, D-Tyr6]GnRH from mutant GnRHR, GnRHR L300A; method in brief: as §1
[25] = molecular target: Gonadotropin-releasing hormone receptor (Homo sapiens, UniProt P30968, D302A); test: Displacement of [125I]-His5, D-Tyr6]GnRH from mutant GnRHR, GnRHR D302A; method in brief: as §1
[26] = molecular target: Gonadotropin-releasing hormone receptor (Homo sapiens, UniProt P30968, A50T); test: Displacement of [125I]-His5, D-Tyr6]GnRH from mutant GnRHR, GnRHR A50T; method in brief: as §1
[27] = molecular target: Gonadotropin-releasing hormone receptor (Homo sapiens, UniProt P30968, S203Q); test: Displacement of [125I]-His5, D-Tyr6]GnRH from mutant GnRHR, GnRHR S203Q
[28] = molecular target: Gonadotropin-releasing hormone receptor (Homo sapiens, UniProt P30968, S168I); test: Displacement of [125I]-His5, D-Tyr6]GnRH from mutant GnRHR, GnRHR S168I
[29] = molecular target: Gonadotropin-releasing hormone receptor (Homo sapiens, UniProt P30968, M24T); test: Displacement of [125I]-His5, D-Tyr6]GnRH from mutant GnRHR, GnRHR M24T; method in brief: as §1
[30] = molecular target: Gonadotropin-releasing hormone receptor (Homo sapiens, UniProt P30968, E295Q); test: Displacement of [125I]-His5, D-Tyr6]GnRH from mutant GnRHR, GnRHR E295Q; method in brief: as §1
Gonadotropin-releasing hormone receptor (Homo sapiens, UniProt P30968, E295Q), sequence (P30968 whole entry E295Q): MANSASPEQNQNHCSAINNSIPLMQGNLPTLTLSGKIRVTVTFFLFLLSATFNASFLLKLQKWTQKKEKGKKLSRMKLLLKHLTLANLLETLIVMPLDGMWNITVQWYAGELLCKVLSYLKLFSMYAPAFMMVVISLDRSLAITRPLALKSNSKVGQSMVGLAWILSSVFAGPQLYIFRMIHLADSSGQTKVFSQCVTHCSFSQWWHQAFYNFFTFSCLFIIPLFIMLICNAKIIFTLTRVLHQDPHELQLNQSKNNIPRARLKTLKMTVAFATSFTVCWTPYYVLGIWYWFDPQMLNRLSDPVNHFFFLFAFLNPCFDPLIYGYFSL

Gonadotropin-releasing hormone receptor (Homo sapiens, UniProt P30968, M24T), sequence (P30968 whole entry M24T): as the sequence (P30968 whole entry E295Q) above, with M24T, Q295E counted along it
Gonadotropin-releasing hormone receptor (Homo sapiens, UniProt P30968, S168A), sequence (P30968 whole entry S168A): as the sequence (P30968 whole entry E295Q) above, with S168A, Q295E counted along it
Gonadotropin-releasing hormone receptor (Homo sapiens, UniProt P30968, L300K), sequence (P30968 whole entry L300K): as the sequence (P30968 whole entry E295Q) above, with Q295E, L300K counted along it
Gonadotropin-releasing hormone receptor (Homo sapiens, UniProt P30968, Y290L), sequence (P30968 whole entry Y290L): as the sequence (P30968 whole entry E295Q) above, with Y290L, Q295E counted along it
Gonadotropin-releasing hormone receptor (Homo sapiens, UniProt P30968, F313L), sequence (P30968 whole entry F313L): as the sequence (P30968 whole entry E295Q) above, with Q295E, F313L counted along it
Gonadotropin-releasing hormone receptor (Homo sapiens, UniProt P30968, W291F), sequence (P30968 whole entry W291F): as the sequence (P30968 whole entry E295Q) above, with W291F, Q295E counted along it
Gonadotropin-releasing hormone receptor (Homo sapiens, UniProt P30968, L112F), sequence (P30968 whole entry L112F): as the sequence (P30968 whole entry E295Q) above, with L112F, Q295E counted along it
Gonadotropin-releasing hormone receptor (Homo sapiens, UniProt P30968, H306A), sequence (P30968 whole entry H306A): as the sequence (P30968 whole entry E295Q) above, with Q295E, H306A counted along it
Gonadotropin-releasing hormone receptor (Homo sapiens, UniProt P30968, A50T), sequence (P30968 whole entry A50T): as the sequence (P30968 whole entry E295Q) above, with A50T, Q295E counted along it
Gonadotropin-releasing hormone receptor (Homo sapiens, UniProt P30968, K121A), sequence (P30968 whole entry K121A): as the sequence (P30968 whole entry E295Q) above, with K121A, Q295E counted along it
Gonadotropin-releasing hormone receptor (Homo sapiens, UniProt P30968, E295A), sequence (P30968 whole entry E295A): as the sequence (P30968 whole entry E295Q) above, with Q295A counted along it
Gonadotropin-releasing hormone receptor (Homo sapiens, UniProt P30968, S124A), sequence (P30968 whole entry S124A): as the sequence (P30968 whole entry E295Q) above, with S124A, Q295E counted along it
Gonadotropin-releasing hormone receptor (Homo sapiens, UniProt P30968, M24A), sequence (P30968 whole entry M24A): as the sequence (P30968 whole entry E295Q) above, with M24A, Q295E counted along it

Structure (SMILES) | IC50 [1] | IC50 [2] | IC50 [3] | IC50 [4] | IC50 [5] | IC50 [6] | IC50 [7] | IC50 [8] | IC50 [9] | IC50 [10] | IC50 [11] | IC50 [12] | IC50 [13] | IC50 [14] | IC50 [15] | IC50 [16] | IC50 [17] | IC50 [18] | IC50 [19] | IC50 [20] | also measured
COc1c(C)cc(-c2[nH]c3ccc(C(C)(C)C(=O)N(CC(C)C)CC(C)C)cc3c2[C@H](C)CNCCc2ccccc2)cc1C | 46.8 nM | 11.2 nM | 21.3 nM | 11.3 nM | 48.8 nM | 82.3 nM | 6.8 nM | 47.1 nM | 17.9 nM | 23.3 nM | 11.5 nM | 15.1 nM | 17.7 nM | 623 nM | 20.6 nM | 164 nM | 63.7 nM | 10.8 nM | 5.4 nM | 8.9 nM | IC50 [21]: 29.5 nM; IC50 [22]: 277 nM; IC50 [23]: 202 nM; IC50 [24]: 87.9 nM; IC50 [25]: 11 nM; IC50 [26]: 17.8 nM; IC50 [27]: 15.7 nM; IC50 [28]: 15.2 nM; IC50 [29]: 57.1 nM; IC50 [30]: 15.2 nM
CC(C)C[C@H](NC(=O)[C@@H](Cc1ccc(O)cc1)NC(=O)[C@H](Cc1c[nH]cn1)NC(=O)[C@H](CO)NC(=O)[C@H](Cc1c[nH]c2ccccc12)NC(=O)[C@H](Cc1c[nH]cn1)NC(=O)[C@@H]1CCC(=O)N1)C(=O)N[C@@H](CCCN=C(N)N)C(=O)N1CCC[C@H]1C(=O)NCC(N)=O | 3.3 nM | 1.9 nM | 3.9 nM | 3.1 nM | 52.8 nM | 267 nM | 60.1 nM | 0.8 nM | 5.9 nM | 50.6 nM | 3.3 nM | 2.9 nM | 8.1 nM | 5.6 nM | 26.5 nM | 6.5 nM | 1.1 nM | 1.9 nM | 4.6 nM | 4 nM | IC50 [21]: 2.7 nM; IC50 [22]: 35.3 nM; IC50 [23]: 951 nM; IC50 [24]: 18.2 nM; IC50 [25]: 42.2 nM; IC50 [26]: 3.6 nM; IC50 [27]: 2.9 nM; IC50 [28]: 3.8 nM; IC50 [29]: 4.9 nM; IC50 [30]: 2.4 nM
